Test results taken from ChEMBL document CHEMBL1250448, “Inhibitor hijacking of Akt activation” (Nat Chem Biol, 2009).

These compounds were tested against AMP-activated protein kinase (AMPK) alpha-1/beta-1/gamma-1 (Homo sapiens) (UniProt P54619+Q9Y478+Q13131) (assay: Inhibition of AMPK A1/B1/G1 at 1 uM in presence of 10 uM ATP by Select Screen kinase assay relative to untreated control).
Format: protein-complex assay
In short: (§1)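 Single-point screen at 1 μM against a panel of 220 purified kinases, run by Invitrogen staff as a SelectScreen profiling service. Read-out is percent inhibition of kinase activity.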

AMP-activated protein kinase (AMPK) alpha-1/beta-1/gamma-1 (Homo sapiens), sequence (P54619 whole entry): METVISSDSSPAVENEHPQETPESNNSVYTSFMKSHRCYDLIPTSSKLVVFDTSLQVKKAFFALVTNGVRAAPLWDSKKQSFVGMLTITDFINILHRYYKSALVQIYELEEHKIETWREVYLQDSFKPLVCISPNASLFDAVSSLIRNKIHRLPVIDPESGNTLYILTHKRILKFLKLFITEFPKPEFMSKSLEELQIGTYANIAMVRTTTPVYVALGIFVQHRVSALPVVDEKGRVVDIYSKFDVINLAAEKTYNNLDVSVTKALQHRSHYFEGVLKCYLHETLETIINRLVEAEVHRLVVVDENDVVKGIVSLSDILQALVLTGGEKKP
AMP-activated protein kinase (AMPK) alpha-1/beta-1/gamma-1 (Homo sapiens), sequence (Q13131 whole entry partner): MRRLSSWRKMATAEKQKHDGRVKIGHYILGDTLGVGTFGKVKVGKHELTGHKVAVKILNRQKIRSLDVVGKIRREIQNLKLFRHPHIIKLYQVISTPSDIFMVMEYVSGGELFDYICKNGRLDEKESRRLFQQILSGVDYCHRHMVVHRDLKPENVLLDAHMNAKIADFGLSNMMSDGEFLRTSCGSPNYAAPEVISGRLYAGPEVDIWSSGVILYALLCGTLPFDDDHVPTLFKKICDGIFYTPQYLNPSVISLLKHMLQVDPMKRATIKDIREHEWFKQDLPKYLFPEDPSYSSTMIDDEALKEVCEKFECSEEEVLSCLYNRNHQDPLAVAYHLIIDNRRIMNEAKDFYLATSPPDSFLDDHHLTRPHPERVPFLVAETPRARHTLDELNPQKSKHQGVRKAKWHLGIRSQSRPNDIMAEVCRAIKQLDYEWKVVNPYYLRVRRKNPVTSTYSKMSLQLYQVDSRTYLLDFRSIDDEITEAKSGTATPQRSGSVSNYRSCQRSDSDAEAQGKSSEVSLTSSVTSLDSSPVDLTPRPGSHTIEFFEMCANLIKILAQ
AMP-activated protein kinase (AMPK) alpha-1/beta-1/gamma-1 (Homo sapiens), sequence (Q9Y478 2-270 partner limits assumed): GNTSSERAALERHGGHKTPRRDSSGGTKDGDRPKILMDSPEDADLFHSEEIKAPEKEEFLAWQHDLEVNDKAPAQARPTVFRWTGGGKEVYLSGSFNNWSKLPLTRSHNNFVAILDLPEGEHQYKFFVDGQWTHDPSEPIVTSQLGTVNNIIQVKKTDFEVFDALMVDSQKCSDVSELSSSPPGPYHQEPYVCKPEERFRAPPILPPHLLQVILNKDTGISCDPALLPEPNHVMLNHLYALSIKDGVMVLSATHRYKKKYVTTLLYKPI

| SMILES | inhibition [%] |
| --- | --- |
| COc1ccccc1N1CCN(c2ncnc3[nH]nc(Br)c23)CC1 | 42 |
| O=C(NCCCNc1nc(Nc2cccc(NC(=O)N3CCCC3)c2)ncc1I)c1cccs1 | 89 |
| Cc1n[nH]c2ccc(-c3cncc(OC[C@@H](N)Cc4c[nH]c5ccccc45)c3)cc12 | 57 |

What follows are compounds tested against T1, Testis-specific serine/threonine-protein kinase 1 (Homo sapiens) (UniProt Q9BXA7) (assay: Inhibition of STK22D at 1 uM in presence of 10 uM ATP by Select Screen kinase assay relative to untreated control).
T1 sequence (whole entry): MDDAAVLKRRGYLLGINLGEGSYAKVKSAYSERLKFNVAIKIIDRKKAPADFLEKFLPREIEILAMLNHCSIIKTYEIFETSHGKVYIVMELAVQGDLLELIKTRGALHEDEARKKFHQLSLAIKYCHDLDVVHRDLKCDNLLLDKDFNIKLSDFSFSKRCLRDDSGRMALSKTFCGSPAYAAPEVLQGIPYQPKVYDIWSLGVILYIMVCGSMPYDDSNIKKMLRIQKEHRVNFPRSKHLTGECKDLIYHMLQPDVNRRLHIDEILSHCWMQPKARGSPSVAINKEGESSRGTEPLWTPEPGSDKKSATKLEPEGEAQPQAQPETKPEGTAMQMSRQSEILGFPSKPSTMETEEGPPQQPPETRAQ
In short: (§2)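 Commercial SelectScreen profiling panel of 220 purified kinases. Each kinase was tested at a single inhibitor concentration of 1 μM, and activity was expressed as percent inhibition.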

| SMILES | inhibition [%] |
| --- | --- |
| COc1ccccc1N1CCN(c2ncnc3[nH]nc(Br)c23)CC1 | 21 |
| O=C(NCCCNc1nc(Nc2cccc(NC(=O)N3CCCC3)c2)ncc1I)c1cccs1 | 69 |
| Cc1n[nH]c2ccc(-c3cncc(OC[C@@H](N)Cc4c[nH]c5ccccc45)c3)cc12 | 71 |

What follows are compounds tested against Serine/threonine-protein kinase 24 (Homo sapiens) (UniProt Q9Y6E0) (assay: Inhibition of STK24 at 1 uM in presence of 100 uM ATP by Select Screen kinase assay relative to untreated control).
Serine/threonine-protein kinase 24 (Homo sapiens), sequence (Q9Y6E0 whole entry, looked up): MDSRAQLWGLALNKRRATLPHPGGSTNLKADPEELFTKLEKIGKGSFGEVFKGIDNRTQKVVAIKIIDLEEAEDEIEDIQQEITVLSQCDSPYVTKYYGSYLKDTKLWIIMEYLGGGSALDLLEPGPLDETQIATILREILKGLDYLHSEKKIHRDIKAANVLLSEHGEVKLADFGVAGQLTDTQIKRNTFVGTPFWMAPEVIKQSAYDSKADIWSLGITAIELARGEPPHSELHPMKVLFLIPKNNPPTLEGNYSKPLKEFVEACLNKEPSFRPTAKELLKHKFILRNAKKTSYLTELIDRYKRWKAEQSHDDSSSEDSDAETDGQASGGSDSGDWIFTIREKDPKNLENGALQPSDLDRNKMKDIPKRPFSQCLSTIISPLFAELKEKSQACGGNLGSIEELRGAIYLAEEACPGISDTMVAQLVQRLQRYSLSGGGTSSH
In short: as §2

| SMILES | inhibition [%] |
| --- | --- |
| COc1ccccc1N1CCN(c2ncnc3[nH]nc(Br)c23)CC1 | 27 |
| O=C(NCCCNc1nc(Nc2cccc(NC(=O)N3CCCC3)c2)ncc1I)c1cccs1 | 2 |
| Cc1n[nH]c2ccc(-c3cncc(OC[C@@H](N)Cc4c[nH]c5ccccc45)c3)cc12 | 76 |

Each compound was assayed against T2, Serine/threonine-protein kinase TAO2 (Homo sapiens) (UniProt Q9UL54) (assay: Inhibition of TAOK2 at 1 uM in presence of 10 uM ATP by Select Screen kinase assay relative to untreated control).
T2 sequence (whole entry): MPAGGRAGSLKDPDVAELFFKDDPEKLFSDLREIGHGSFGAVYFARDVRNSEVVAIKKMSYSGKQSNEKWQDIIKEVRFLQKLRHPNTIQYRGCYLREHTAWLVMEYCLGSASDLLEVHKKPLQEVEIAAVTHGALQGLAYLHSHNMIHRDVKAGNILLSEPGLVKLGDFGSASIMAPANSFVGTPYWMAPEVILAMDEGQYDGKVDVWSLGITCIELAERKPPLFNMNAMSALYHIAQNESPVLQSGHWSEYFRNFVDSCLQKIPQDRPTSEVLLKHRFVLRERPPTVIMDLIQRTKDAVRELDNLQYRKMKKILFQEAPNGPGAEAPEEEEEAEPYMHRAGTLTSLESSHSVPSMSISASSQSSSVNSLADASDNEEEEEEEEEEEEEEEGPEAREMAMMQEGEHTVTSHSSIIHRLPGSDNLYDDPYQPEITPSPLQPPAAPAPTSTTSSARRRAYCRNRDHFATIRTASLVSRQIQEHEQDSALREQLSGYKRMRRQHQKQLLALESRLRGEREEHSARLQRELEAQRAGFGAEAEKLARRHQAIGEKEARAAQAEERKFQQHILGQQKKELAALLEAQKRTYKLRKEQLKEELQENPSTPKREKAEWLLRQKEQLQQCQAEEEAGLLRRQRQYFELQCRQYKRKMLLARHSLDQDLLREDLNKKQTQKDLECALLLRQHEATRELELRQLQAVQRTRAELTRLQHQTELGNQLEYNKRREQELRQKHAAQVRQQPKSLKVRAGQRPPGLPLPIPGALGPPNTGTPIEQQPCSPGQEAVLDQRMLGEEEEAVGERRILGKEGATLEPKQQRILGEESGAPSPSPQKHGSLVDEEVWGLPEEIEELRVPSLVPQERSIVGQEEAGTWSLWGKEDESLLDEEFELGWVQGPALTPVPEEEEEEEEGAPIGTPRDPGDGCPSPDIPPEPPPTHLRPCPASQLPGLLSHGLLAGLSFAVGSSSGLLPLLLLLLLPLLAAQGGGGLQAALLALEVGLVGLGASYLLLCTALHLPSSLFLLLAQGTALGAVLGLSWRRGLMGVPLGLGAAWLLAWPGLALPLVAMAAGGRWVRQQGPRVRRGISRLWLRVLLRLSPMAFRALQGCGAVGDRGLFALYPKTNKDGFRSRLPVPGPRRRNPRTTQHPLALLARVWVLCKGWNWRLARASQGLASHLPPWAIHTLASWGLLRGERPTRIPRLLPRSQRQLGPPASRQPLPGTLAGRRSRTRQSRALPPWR
In short: as §2

| SMILES | inhibition [%] |
| --- | --- |
| COc1ccccc1N1CCN(c2ncnc3[nH]nc(Br)c23)CC1 | 2 |
| O=C(NCCCNc1nc(Nc2cccc(NC(=O)N3CCCC3)c2)ncc1I)c1cccs1 | 82 |
| Cc1n[nH]c2ccc(-c3cncc(OC[C@@H](N)Cc4c[nH]c5ccccc45)c3)cc12 | 35 |

These compounds were tested against Dual specificity tyrosine-phosphorylation-regulated kinase 1A (Homo sapiens) (UniProt Q13627) (assay: Inhibition of DYRK1A at 1 uM in presence of 10 uM ATP by Select Screen kinase assay relative to untreated control).
In short: as §1

| SMILES | inhibition [%] |
| --- | --- |
| COc1ccccc1N1CCN(c2ncnc3[nH]nc(Br)c23)CC1 | 78 |
| O=C(NCCCNc1nc(Nc2cccc(NC(=O)N3CCCC3)c2)ncc1I)c1cccs1 | 25 |
| Cc1n[nH]c2ccc(-c3cncc(OC[C@@H](N)Cc4c[nH]c5ccccc45)c3)cc12 | 102 |

Each compound was assayed against Tyrosine-protein kinase Fer (Homo sapiens) (UniProt P16591) (assay: Inhibition of FER at 1 uM in presence of 10 uM ATP by Select Screen kinase assay relative to untreated control).
Tyrosine-protein kinase Fer (Homo sapiens), sequence (P16591 whole entry, looked up): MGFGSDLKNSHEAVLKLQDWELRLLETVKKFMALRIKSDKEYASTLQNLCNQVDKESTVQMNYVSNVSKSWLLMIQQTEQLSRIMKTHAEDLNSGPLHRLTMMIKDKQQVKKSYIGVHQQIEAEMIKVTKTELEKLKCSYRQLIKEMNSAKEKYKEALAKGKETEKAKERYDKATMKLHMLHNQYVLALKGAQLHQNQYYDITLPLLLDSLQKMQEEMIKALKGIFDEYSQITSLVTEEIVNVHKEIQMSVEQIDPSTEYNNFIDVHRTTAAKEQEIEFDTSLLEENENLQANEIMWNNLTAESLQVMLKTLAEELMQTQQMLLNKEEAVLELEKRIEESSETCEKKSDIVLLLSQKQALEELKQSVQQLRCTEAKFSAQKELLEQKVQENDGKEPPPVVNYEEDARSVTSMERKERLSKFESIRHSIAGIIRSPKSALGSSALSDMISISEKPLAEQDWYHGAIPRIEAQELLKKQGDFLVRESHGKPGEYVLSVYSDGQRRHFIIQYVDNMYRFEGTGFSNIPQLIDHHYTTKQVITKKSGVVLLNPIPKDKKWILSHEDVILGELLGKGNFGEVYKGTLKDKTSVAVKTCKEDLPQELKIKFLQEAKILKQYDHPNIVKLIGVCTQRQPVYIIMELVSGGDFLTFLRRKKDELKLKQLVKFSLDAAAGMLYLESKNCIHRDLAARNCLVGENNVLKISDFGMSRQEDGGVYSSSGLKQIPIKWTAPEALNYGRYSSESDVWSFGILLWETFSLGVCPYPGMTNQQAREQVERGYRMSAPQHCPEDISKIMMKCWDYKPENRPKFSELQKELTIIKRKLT
In short: as §1

| SMILES | inhibition [%] |
| --- | --- |
| COc1ccccc1N1CCN(c2ncnc3[nH]nc(Br)c23)CC1 | 28 |
| O=C(NCCCNc1nc(Nc2cccc(NC(=O)N3CCCC3)c2)ncc1I)c1cccs1 | 38 |
| Cc1n[nH]c2ccc(-c3cncc(OC[C@@H](N)Cc4c[nH]c5ccccc45)c3)cc12 | 14 |

Each compound was assayed against Fibroblast growth factor receptor 4 (Homo sapiens) (UniProt P22455) (assay: Inhibition of FGFR4 at 1 uM in presence of 10 uM ATP by Select Screen kinase assay relative to untreated control).
Fibroblast growth factor receptor 4 (Homo sapiens), sequence (P22455 22-802 limits assumed): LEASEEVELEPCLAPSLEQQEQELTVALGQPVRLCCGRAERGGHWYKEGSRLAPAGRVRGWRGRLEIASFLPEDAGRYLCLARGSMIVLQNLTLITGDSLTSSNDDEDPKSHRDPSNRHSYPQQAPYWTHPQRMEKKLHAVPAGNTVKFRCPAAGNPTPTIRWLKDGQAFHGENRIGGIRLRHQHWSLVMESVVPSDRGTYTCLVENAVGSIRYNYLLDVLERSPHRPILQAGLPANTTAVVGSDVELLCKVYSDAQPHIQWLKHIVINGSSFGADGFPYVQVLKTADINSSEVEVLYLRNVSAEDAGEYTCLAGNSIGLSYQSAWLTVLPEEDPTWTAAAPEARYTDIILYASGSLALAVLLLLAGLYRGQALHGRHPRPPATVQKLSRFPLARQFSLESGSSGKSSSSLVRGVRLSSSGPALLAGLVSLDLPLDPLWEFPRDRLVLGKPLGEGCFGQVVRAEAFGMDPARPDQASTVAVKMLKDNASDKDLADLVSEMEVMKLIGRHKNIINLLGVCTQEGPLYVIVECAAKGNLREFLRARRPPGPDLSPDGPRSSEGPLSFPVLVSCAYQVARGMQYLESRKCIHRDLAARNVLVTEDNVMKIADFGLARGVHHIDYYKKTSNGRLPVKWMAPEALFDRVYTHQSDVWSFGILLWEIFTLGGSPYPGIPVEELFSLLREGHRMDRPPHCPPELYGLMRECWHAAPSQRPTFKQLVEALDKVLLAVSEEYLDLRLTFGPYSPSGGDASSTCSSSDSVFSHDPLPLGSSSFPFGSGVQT
In short: (§3)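 Single-concentration profiling at 1 μM against a panel of 220 purified kinases, run as an outsourced SelectScreen kinase profiling service. Activity is expressed as percent inhibition.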

| SMILES | inhibition [%] |
| --- | --- |
| COc1ccccc1N1CCN(c2ncnc3[nH]nc(Br)c23)CC1 | 15 |
| O=C(NCCCNc1nc(Nc2cccc(NC(=O)N3CCCC3)c2)ncc1I)c1cccs1 | 29 |
| Cc1n[nH]c2ccc(-c3cncc(OC[C@@H](N)Cc4c[nH]c5ccccc45)c3)cc12 | -2 |

These compounds were tested against T3, Interleukin-1 receptor-associated kinase 4 (Homo sapiens) (UniProt Q9NWZ3) (assay: Inhibition of IRAK4 at 1 uM in presence of 10 uM ATP by Select Screen kinase assay relative to untreated control).
T3 sequence (whole entry): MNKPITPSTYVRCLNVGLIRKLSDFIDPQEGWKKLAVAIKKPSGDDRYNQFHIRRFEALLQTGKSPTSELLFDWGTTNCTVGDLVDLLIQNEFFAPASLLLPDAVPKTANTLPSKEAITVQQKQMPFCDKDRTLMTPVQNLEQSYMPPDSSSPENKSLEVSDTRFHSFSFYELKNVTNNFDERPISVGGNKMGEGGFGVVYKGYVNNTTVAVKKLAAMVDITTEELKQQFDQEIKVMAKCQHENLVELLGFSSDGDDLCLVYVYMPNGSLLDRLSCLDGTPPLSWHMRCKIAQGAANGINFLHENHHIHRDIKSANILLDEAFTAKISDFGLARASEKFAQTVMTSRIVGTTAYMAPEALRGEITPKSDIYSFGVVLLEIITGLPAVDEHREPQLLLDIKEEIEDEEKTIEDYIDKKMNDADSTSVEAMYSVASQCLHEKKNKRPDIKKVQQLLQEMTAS
In short: as §3

| SMILES | inhibition [%] |
| --- | --- |
| COc1ccccc1N1CCN(c2ncnc3[nH]nc(Br)c23)CC1 | 9 |
| O=C(NCCCNc1nc(Nc2cccc(NC(=O)N3CCCC3)c2)ncc1I)c1cccs1 | 49 |
| Cc1n[nH]c2ccc(-c3cncc(OC[C@@H](N)Cc4c[nH]c5ccccc45)c3)cc12 | 53 |

What follows are compounds tested on Mast/stem cell growth factor receptor Kit (Homo sapiens), P10721 [T670I] (assay: Inhibition of KIT T670I mutant at 1 uM in presence of 10 uM ATP by Select Screen kinase assay relative to untreated control).
Mast/stem cell growth factor receptor Kit (Homo sapiens), P10721 [T670I], sequence (P10721 whole entry T670I): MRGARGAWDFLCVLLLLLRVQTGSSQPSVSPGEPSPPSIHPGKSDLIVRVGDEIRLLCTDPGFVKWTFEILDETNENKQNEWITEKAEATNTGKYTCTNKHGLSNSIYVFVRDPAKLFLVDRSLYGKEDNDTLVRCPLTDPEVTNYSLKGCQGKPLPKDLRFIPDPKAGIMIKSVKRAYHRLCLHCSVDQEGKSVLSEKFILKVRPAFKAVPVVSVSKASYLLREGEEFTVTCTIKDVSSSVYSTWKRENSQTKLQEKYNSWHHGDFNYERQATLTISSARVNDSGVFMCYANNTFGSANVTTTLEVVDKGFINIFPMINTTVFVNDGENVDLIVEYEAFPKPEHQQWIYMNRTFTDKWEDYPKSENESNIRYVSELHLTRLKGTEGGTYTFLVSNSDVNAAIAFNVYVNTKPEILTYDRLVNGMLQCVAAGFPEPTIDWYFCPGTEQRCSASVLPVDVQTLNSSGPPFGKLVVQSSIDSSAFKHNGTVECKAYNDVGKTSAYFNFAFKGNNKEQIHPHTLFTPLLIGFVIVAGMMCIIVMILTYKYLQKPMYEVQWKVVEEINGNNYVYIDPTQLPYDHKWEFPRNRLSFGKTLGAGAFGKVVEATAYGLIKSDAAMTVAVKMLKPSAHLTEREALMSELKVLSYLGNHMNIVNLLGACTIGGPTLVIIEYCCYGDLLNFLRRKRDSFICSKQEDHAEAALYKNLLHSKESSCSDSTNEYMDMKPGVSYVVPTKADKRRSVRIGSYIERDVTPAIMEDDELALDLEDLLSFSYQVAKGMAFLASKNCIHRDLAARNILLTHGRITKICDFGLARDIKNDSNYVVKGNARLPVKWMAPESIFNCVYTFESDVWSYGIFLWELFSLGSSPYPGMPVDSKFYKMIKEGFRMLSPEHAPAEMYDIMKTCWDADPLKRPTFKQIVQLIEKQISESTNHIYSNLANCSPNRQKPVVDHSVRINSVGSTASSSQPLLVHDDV
In short: as §3

| SMILES | inhibition [%] |
| --- | --- |
| COc1ccccc1N1CCN(c2ncnc3[nH]nc(Br)c23)CC1 | 11 |
| O=C(NCCCNc1nc(Nc2cccc(NC(=O)N3CCCC3)c2)ncc1I)c1cccs1 | 29 |
| Cc1n[nH]c2ccc(-c3cncc(OC[C@@H](N)Cc4c[nH]c5ccccc45)c3)cc12 | 0 |
